Values after ≈ are worked out from the molar mass of the structure shown. Active and inactive are the calls of the source. No cut-off for these calls is given here.
Experiments:
[1] = Drug level in DMSO-d6/PBS buffer treated with N,N-bis(2-chloroethyl)-4-(4,4,5,5-tetramethyl-1,3,2-dioxaborolan-2-yl)aniline assessed as compound formation after 10 days in presence of GSH by IT-TOF mass analysis; type: physicochemical; conditions: 240 h
[2] = test system: IGROV-1; assay: Growth inhibition of human IGROV1 cells after 48 hrs by SRB assay; type: functional; conditions: IGROV-1, 48 h
Method in brief: (§1)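 NCI-60 five-dose screen at 100 µM, 10 µM, 1 µM, 100 nM and 10 nM. Incubation 48 h at 37 °C, 5% CO2, 100% humidity. Growth was expressed relative to the no-drug control and to the time-zero cell number, and GI50 was derived from these values.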

[3] = test system: Malme-3M; assay: Growth inhibition of human MALME-3M cells after 48 hrs by SRB assay; type: functional; method in brief: as §1
[4] = test system: SNB-75; assay: Growth inhibition of human SNB75 cells after 48 hrs by SRB assay; type: functional; conditions: SNB-75, 48 h; method in brief: as §1
[5] = test system: CCRF-CEM; assay: Growth inhibition of human CCRF-CEM cells after 48 hrs by SRB assay; type: functional; method in brief: as §1
[6] = test system: RPMI-8226; assay: Growth inhibition of human RPMI8226 cells after 48 hrs by SRB assay; type: functional; conditions: RPMI-8226, 48 h; method in brief: as §1
[7] = test system: dsDNA; assay: Induction of DNA-interstanded-cross-link formation in [32P]-labeled 49-mer duplex DNA (unknown origin) at 1 mM in absence of H2O2 after 16 hrs by PAGE relative to control; type: functional
Method in brief: (§2)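 A 32P-labelled 49-mer, annealed with 1.5 equiv complement (65 °C for 3 min in 10 mM potassium phosphate pH 7, 100 mM NaCl, then slow cooling), was used at 1.0 µM before final dilution. Duplex was mixed with compound (final 1 mM), NaCl and potassium phosphate pH 8, with or without H2O2. Incubation 16 h at room temperature, formamide quench, then 20% denaturing PAGE.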

[8] = test system: MCF7; assay: Growth inhibition of human MCF7 cells after 48 hrs by SRB assay; type: functional; conditions: MCF7, 48 h; method in brief: as §1
[9] = test system: K562; assay: Growth inhibition of human K562 cells after 48 hrs by SRB assay; type: functional; conditions: K562, 48 h; method in brief: as §1
[10] = test system: SR; assay: Growth inhibition of human SR cells after 48 hrs by SRB assay; type: functional; method in brief: as §1
[11] = test system: HOP-92; assay: Growth inhibition of human HOP92 cells after 48 hrs by SRB assay; type: functional; conditions: HOP-92, 48 h; method in brief: as §1
[12] = test system: HT-29; assay: Growth inhibition of human HT-29 cells after 48 hrs by SRB assay; type: functional; conditions: HT-29, 48 h; method in brief: as §1
[13] = test system: SK-OV-3; assay: Growth inhibition of human SKOV3 cells after 48 hrs by SRB assay; type: functional; conditions: SK-OV-3, 48 h; method in brief: as §1
[14] = test system: MDA-MB-468; assay: Growth inhibition of human MDA-MB-468 cells after 48 hrs by SRB assay; type: functional; conditions: MDA-MB-468, 48 h; method in brief: as §1
[15] = test system: MDA-MB-468; assay: Growth inhibition of human MDA-MB-468 cells after 48 hrs by […]; type: functional, cell-based; conditions: MDA-MB-468, 48 h
[16] = Solubility of the compound in PBS buffer at 10 mM at pH 7.4 by UV-based analysis; type: physicochemical
Method in brief: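 Compound (10 mM DMSO stock) was diluted into pH 7.4 buffer (ethanolamine/KH2PO4/potassium acetate/KCl) to a final 5% DMSO. After sonication and 18 h agitation the mixture was filtered and scanned by UV at 230-800 nm. Solubility was calculated from calibration plots made in 20% acetonitrile buffer, in quadruplicate, with solubility standards on each plate.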

[17] = test system: MOLT-4; assay: Growth inhibition of human MOLT4 cells after 48 hrs by SRB assay; type: functional; conditions: MOLT-4, 48 h; method in brief: as §1
[18] = test system: dsDNA; assay: Induction of DNA-interstanded-cross-link formation in [32P]-labeled 49-mer duplex DNA (unknown origin) at 1 mM in presence of H2O2 after 16 hrs by PAGE relative to control; type: functional; method in brief: as §2
[19] = Chemical stability of the compound in 100 mM pH 6 PBS buffer assessed as compound remaining at 10 mM at room temperature after 2 days; type: physicochemical; conditions: read-out: Stability
Method in brief: (§3)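 Compound at 10 mM in 100 mM PBS (pH 6.0 or 7.4, prepared in D2O), diluted 9:1 with DMSO-d6. Kept at room temperature for 3-10 days. The fraction of intact compound was followed by NMR.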

[20] = Chemical stability of the compound in 50% DMSO/PBS buffer assessed as compound remaining at pH 6 in presence of GSH after 24 hrs; type: physicochemical; conditions: 50% DMSO/PBS buffer with GSH, read-out: Stability
Method in brief: (§4)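 Compound with GSH in DMSO-d6/PBS buffer 1:1, pH 6. Intact compound was followed by NMR over 24-48 h.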

[21] = Chemical stability of the compound in 100 mM pH 6 PBS buffer assessed as compound remaining at 10 mM at room temperature after 4 days; type: physicochemical; conditions: read-out: Stability; method in brief: as §3
[22] = Toxicity in CD1 mouse at 1.5 mg/kg/day, ip for 5 days per week measured after 3 months; type: organism-based; conditions: in vivo, 120 h
Method in brief: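 Mice were dosed i.p. at 1.5 mg/kg per day, 5 days per week, over three months and observed for toxicity.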

[23] = test system: Lymphocyte; assay: Induction of apoptosis in human lymphocytes at 10 uM after 24 hrs by Annexin V-FITC/propidium iodide-staining based flow cytometry; type: cell-based
Method in brief: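 Normal PBMCs from 3 donors were isolated on Ficoll and treated at 10 µM. Apoptosis was measured by annexin V-FITC/PI flow cytometry against time-matched untreated controls.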

[24] = Chemical stability of the compound in 100 mM pH 7 PBS buffer assessed as compound remaining at 10 mM at room temperature after 4 days; type: physicochemical; conditions: read-out: Stability; method in brief: as §3
[25] = test system: Lymphocyte; assay: Induction of apoptosis in human CLL-derived lymphocytes up to 30000 nM after 24 hrs by Annexin V-FITC/propidium iodide-staining based flow cytometry; type: functional, cell-based
Method in brief: (§5)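 Patient CLL lymphocytes isolated on Ficoll-Hypaque and held in RPMI 1640 with 10% autologous plasma at 1×10^7 cells/mL, fresh cells only. Cells were exposed to a concentration series for 24 h alongside time-matched untreated controls. Apoptosis was measured by annexin V-FITC/PI flow cytometry, at least 10,000 events per sample; each patient was analysed separately.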

[26] = Chemical stability of the compound in 100 mM pH 7.4 PBS buffer assessed as compound remaining at 10 mM at room temperature after 2 days; type: physicochemical; conditions: read-out: Stability; method in brief: as §3
[27] = Cytotoxicity against human CLL cells assessed as reduction in cell viability after 24 hrs; type: functional, cell-based; method in brief: as §5
[28] = test system: MDA-MB-468; assay: Antitumor activity against human MDA-MB-468 cells xenografted in nude CD1 mouse assessed as tumor size of initial size at 1.5 mg/kg/day, ip measured after 7 weeks (reference value: 278 to 657%); type: functional
Method in brief: (§6)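 Female athymic nude mice (35 days, 20-22 g) received 2 million MDA-MB-468 cells s.c. in the flank, suspended in 1:1 matrigel/DMEM. Mice with palpable tumours were given 1.5 mg/kg i.p. or vehicle, 11 mice per group. Tumour size was measured by caliper every 7 days and body weight was recorded regularly.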

[29] = Drug metabolism in DMSO-d6/PBS buffer assessed as (S)-3-((2-amino-3-methoxy-3-oxopropylthio)methyl)-4-((2-chloroethyl)(2-hydroxyethyl)amino)phenylboronic acid formation after 10 days in presence of GSH by IT-TOF mass analysis
[30] = Chemical stability of the compound in 90% DMSO/PBS buffer assessed as compound remaining at pH 6 in presence of GSH; type: physicochemical
Method in brief: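 Compound and GSH at a 1:2 ratio in DMSO-d6/PBS 9:1, pH 6.0, at room temperature. Compound-only and GSH-only samples served as controls. Intact compound was monitored by NMR.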

[31] = Solubility of the compound in 50% DMSO/PBS buffer at 10 mM pH 6 after 3 to 10 days by NMR analysis; type: physicochemical; conditions: pH 6, 10000 µM
[32] = Drug metabolism in DMSO-d6/PBS buffer assessed as 1-(2-chloroethyl)-5-(methoxycarbonyl)-1,2,3,4,5,7-hexahydrobenzo[g][1,3,6]thiadiazonin-9-ylboronic acid formation after 10 days in presence of GSH by IT-TOF mass analysis
[33] = test system: DNA; assay: Induction of DNA cross-linking activity in human CLL-derived lymphocytes assessed as increase in gammaH2AX formation at 10 uM after 24 hrs by flow cytometry; type: functional, cell-based
Method in brief: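 Primary CLL lymphocytes from 3 patients were treated for 24 h at 10 µM or 1 µM, depending on compound. H2AX phosphorylation (% γH2AX) was measured by flow cytometry.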

[34] = Toxicity in CD1 mouse xenografted with human MDA-MB-468 cells assessed as body weight change at 1.5 mg/kg/day, ip measured after 7 weeks; type: organism-based; conditions: in vivo, 1176 h; method in brief: as §6
[35] = Chemical stability of the compound in 50% DMSO/PBS buffer assessed as compound remaining at pH 6 in presence of GSH after 48 hrs; type: physicochemical; conditions: 50% DMSO/PBS buffer with GSH, read-out: Stability; method in brief: as §4
[36] = Drug metabolism in DMSO-d6/PBS buffer assessed as 1-(2-hydroxyethyl)-5-(methoxycarbonyl)-1,2,3,4,5,7-hexahydrobenzo[g][1,3,6]thiadiazonin-9-ylboronic acid formation after 10 days in presence of GSH by IT-TOF mass analysis
[37] = Drug level in DMSO-d6/PBS buffer treated with 4-(bis(2-chloroethyl)amino)phenylboronic acid assessed as compound formation after 10 days in presence of GSH by IT-TOF mass analysis; type: physicochemical; conditions: 240 h

CC1(C)OB(c2ccc(N(CCO)CCCl)cc2)OC1(C)C
Drug uptake [1]: Active

Cc1cc(N(CCCl)CCCl)ccc1B1OC(C)(C)C(C)(C)O1
GI50 [2]: 16.1 µM
GI50 [3]: 13.6 µM
GI50 [4]: 10.1 µM
GI50 [5]: 2.9 µM
GI50 [6]: 12 µM
Activity [7]: 1.5 to 15%
GI50 [8]: 3.86 µM
GI50 [9]: 5.48 µM
GI50 [10]: 0.49 µM
GI50 [11]: 13.3 µM
GI50 [12]: 14.7 µM
GI50 [13]: 4.62 µM
GI50 [14]: 7.88 µM
IC50 [15]: 48.3 µM
solubility [16]: 24 µM (≈ 8.59 µg/mL)
GI50 [17]: 2.6 µM
Activity [18]: < 65%

COC(=O)[C@H](N)CSCc1cc(B(O)O)ccc1N(CCCl)CCCl
remaining at 48 h, 10000 µM [19]: 92%
GI50 [2]: 3.32 µM
remaining at 24 h [20]: 90%
GI50 [3]: 2.39 µM
GI50 [4]: 0.85 µM
remaining at 96 h, 10000 µM [21]: 85%
GI50 [5]: 0.54 µM
Activity [22]: Non-Toxic
GI50 [6]: 2.62 µM
Activity [23]: Non-Toxic
remaining at 96 h, 10000 µM [24]: 85%
Activity [25]: Active
Activity [7]: 1.5 to 15%
GI50 [8]: 0.72 µM
remaining at 48 h, 10000 µM [26]: 92%
IC50 [27]: 0.003 to 0.778 µM
Activity [28]: 58 - 178%
Drug metabolism [29]: Metabolite detected
Stability [30]: Stable
solubility [31]: Insoluble
Drug metabolism [32]: Metabolite detected
GI50 [9]: 3.25 µM
Activity [33]: Active
Activity [34]: Non-Toxic
GI50 [10]: 0.28 µM
GI50 [11]: 0.56 µM
remaining at 48 h [35]: 70%
GI50 [12]: 4.03 µM
Drug metabolism [36]: Metabolite detected
GI50 [13]: 1.46 µM
GI50 [14]: 1.49 µM
IC50 [15]: 3.4 µM
solubility [16]: 231 µM (≈ 94.5 µg/mL)
GI50 [17]: 0.6 µM
Activity [18]: < 65%

OCCN(CCCl)c1ccc(B(O)O)cc1
Drug uptake [37]: Active
